# Laboratory results reported in ChEMBL document CHEMBL1157509, “Alpha-glucosidase inhibitor from Kothala-himbutu (Salacia reticulata WIGHT)” (J Nat Prod, 2008).
# pIC50, pKi: −log10 of the molar value. Calls of active or inactive are those of the source. The rule behind the calls is not given here.
# Legend:
# [1] = target: T1, Pancreatic alpha-amylase (Sus scrofa) (UniProt P00690); assay: Inhibition of pig pancreas alpha amylase
# T1 sequence (whole entry): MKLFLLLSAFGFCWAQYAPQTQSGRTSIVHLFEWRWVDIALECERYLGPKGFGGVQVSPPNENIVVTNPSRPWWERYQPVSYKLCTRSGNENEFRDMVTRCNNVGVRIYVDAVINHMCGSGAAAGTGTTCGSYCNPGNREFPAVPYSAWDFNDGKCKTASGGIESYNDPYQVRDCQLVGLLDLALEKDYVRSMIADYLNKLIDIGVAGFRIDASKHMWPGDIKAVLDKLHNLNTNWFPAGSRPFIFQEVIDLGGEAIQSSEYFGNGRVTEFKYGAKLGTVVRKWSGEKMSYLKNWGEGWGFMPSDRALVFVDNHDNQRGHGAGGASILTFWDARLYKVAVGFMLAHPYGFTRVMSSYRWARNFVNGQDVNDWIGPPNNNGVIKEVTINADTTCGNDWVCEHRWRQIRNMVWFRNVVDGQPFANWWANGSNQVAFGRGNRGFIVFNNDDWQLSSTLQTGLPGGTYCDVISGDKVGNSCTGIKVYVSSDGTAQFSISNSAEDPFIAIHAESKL
# [2] = target: T2, Sucrase-isomaltase, intestinal (Rattus norvegicus, UniProt P23739); assay: Inhibition of rat intestinal isomaltase
# T2 sequence (P23739 1-1013 limits assumed): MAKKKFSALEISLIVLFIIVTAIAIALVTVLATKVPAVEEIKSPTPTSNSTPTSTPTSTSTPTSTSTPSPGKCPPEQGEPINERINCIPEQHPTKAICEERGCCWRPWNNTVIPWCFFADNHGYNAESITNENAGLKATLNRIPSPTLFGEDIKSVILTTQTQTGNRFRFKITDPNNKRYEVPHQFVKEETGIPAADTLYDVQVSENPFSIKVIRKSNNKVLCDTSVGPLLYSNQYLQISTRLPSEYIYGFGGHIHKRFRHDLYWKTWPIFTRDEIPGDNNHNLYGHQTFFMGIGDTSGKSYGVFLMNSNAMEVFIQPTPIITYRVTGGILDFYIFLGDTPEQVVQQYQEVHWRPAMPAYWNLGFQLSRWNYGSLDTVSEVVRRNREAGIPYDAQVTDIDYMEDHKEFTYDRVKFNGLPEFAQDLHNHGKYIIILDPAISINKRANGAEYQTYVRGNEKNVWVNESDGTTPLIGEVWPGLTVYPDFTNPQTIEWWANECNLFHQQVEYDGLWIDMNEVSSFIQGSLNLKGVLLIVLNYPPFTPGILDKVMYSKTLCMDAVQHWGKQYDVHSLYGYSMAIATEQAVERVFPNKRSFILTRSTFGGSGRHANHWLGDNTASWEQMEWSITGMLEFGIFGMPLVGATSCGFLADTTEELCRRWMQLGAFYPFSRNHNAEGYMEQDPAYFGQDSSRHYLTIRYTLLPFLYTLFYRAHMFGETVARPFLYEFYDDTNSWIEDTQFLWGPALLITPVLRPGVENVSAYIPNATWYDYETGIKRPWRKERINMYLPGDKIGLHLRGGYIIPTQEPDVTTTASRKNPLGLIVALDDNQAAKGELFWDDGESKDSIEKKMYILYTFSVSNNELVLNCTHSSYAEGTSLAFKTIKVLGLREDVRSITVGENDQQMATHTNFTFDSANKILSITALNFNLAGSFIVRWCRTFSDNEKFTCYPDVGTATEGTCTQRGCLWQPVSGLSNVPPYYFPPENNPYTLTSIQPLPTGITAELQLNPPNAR
# T2 sequence (P23739 1014-1841 limits assumed): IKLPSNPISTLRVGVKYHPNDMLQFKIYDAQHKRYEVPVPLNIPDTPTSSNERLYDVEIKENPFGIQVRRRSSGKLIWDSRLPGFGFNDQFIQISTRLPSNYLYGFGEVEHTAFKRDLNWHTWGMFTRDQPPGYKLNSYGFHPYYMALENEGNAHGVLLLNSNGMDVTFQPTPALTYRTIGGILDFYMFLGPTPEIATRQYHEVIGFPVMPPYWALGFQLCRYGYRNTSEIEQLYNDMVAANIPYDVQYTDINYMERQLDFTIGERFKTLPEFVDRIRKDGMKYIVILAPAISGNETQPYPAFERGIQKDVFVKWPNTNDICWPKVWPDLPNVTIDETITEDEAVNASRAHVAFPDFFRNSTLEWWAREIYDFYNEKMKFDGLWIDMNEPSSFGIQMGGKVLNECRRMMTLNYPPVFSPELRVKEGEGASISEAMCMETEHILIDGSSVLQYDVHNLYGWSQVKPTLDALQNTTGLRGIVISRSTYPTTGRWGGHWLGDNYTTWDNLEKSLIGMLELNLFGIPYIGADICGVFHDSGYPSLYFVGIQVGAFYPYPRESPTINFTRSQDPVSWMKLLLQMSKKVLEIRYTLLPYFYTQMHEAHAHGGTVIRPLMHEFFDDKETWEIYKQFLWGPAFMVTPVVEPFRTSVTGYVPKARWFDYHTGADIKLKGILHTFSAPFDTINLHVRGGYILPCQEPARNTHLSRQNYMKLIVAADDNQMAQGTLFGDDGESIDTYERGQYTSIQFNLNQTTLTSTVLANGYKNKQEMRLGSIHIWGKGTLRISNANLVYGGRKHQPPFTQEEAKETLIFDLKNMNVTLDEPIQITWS
# Outline: (§1)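 Crude enzyme from rat intestinal acetone powder in 0.1 M K3PO4 buffer (5 mM EDTA, pH 7). Substrates: maltose 25 mM (maltase), sucrose 100 mM (sucrase), isomaltose 25 mM (isomaltase). Sample added in DMSO. Incubated 30 min, then stopped with 2 M Tris-HCl. Released glucose measured by glucose oxidase. IC50 read graphically from percent inhibition versus log concentration.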
# [3] = target: T2, Sucrase-isomaltase, intestinal; assay: Inhibition of rat intestinal sucrase; outline: as §1
Activity [1],pIC50 [2],pKi [2],pIC50 [3],pKi [3],SMILES
inactive,7.00,6.38,6.73,7.28,[O-][S+]1CC(O)C(O)C(O)CC(O)CC(O)C(O)C(O)C(O)C1 (stereo not drawn)
–,5.35,5.38,5.86,6.38,O=S(=O)([O-])O[C@@H]([C@H](O)[C@H](O)[C@@H](O)CO)[C@H](O)C[S+]1C[C@@H](O)[C@H](O)[C@H]1CO (stereo partly drawn) [KOTALANOL]
–,5.75,5.96,5.60,6.70,O=S(=O)([O-])O[C@@H](CO)[C@H](O)C[S@+]1C[C@@H](O)[C@H](O)[C@H]1CO [SALACINOL]
